ChEMBL document CHEMBL5705892, “MK-2206, an allosteric Akt inhibitor, enhances antitumor efficacy by standard chemotherapeutic agents or molecular targeted drugs in vitro and in vivo” (Mol Cancer Ther, 2010)
Activity calls are given as the source filed them. The rule behind the calls is not given here.

What was measured:
Calu-6 [1] = test: Antiproliferative activity against human Calu-6 cells assessed as reduction in cell proliferation measured after 72 hrs by celltiter-glo assay; assay type: functional, cell-based; conditions: Calu-6, 72 h
Summary of the method: (§1)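 Cells in RPMI 1640 with 10% heat-inactivated FBS at 37°C and 5% CO₂ were seeded at 2 to 3 × 10³ per well. […] Growth was read as cellular ATP by CellTiter-Glo.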

HCC70 [2] = test: Antiproliferative activity against human HCC70 cells assessed as reduction in cell proliferation measured after 72 hrs by celltiter-glo assay; assay type: functional, cell-based; conditions: HCC70, 72 h; summary of the method: as §1
SK-BR-3 [3] = test: Antiproliferative activity against human SK-BR-3 cells assessed as reduction in cell proliferation measured after 72 hrs by celltiter-glo assay; assay type: functional, cell-based; conditions: SK-BR-3, 72 h; summary of the method: as §1
MDA-MB-468 [4] = test: Synergistic antiproliferative activity against human MDA-MB-468 cells assessed as combination index at ED50 measured after 72 hrs in presence of lapatinib by celltiter-glo assay; assay type: functional
Summary of the method: (§2)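 Cells grown in RPMI 1640 with 10% heat-inactivated FBS at 37°C, 5% CO₂. Seeded at 2 to 3 × 10³ per well; drugs added 24 h later. […] Viability read as cellular ATP by CellTiter-Glo. CI calculated by Chou–Talalay from median-effect plots at ED50, ED75 and ED90.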

NCI-H23 = test: Synergistic antiproliferative activity against human NCI-H23 cells assessed as combination index at ED75 measured after 72 hrs in presence of erlotinib by celltiter-glo assay; assay type: functional
Calu-6 [5] = test: Synergistic antiproliferative activity against human Calu-6 cells assessed as combination index at ED90 measured after 72 hrs in presence of erlotinib by celltiter-glo assay; assay type: functional; summary of the method: as §2
MDA-MB-468 [6] = test: Synergistic antiproliferative activity against human MDA-MB-468 cells assessed as combination index at ED90 measured after 72 hrs in presence of lapatinib by celltiter-glo assay; assay type: functional
[7] = molecular target: RAC-alpha serine/threonine-protein kinase (Homo sapiens) (UniProt P31749); test: Inhibition of AKT in human A-431 cells assessed as reduction in AKT phosphorylation at S473 residue at 5 umol/L measured after 5 hrs by Western blot analysis; assay type: cell-based; conditions: dose 5.0 µmol/L
RAC-alpha serine/threonine-protein kinase (Homo sapiens), sequence (P31749 whole entry): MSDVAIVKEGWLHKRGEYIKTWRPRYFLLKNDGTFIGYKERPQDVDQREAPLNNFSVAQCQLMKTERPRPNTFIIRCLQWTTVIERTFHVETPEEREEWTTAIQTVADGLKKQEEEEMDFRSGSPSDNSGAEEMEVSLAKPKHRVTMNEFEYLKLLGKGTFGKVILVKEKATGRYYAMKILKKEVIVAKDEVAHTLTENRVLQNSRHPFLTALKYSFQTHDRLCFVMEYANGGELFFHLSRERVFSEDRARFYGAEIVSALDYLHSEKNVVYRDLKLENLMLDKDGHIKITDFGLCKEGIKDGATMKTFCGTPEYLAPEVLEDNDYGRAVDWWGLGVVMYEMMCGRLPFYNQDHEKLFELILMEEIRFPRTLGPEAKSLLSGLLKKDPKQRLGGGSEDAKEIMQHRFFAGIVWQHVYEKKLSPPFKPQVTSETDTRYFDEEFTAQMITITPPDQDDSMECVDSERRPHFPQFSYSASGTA
Summary of the method: (§3)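 Cells were lysed in Tris-HCl pH 7.5, 150 mM NaCl, 1% Triton X-100 with protease and phosphatase inhibitors. Lysates were run on SDS-PAGE, transferred to nitrocellulose and probed with phospho-specific antibodies.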

[8] = molecular target: RAC-alpha serine/threonine-protein kinase (Homo sapiens) (UniProt P31749); test: Inhibition of AKT in human A-431 cells assessed as reduction in PRAS40 phosphorylation at T246 residue at 5 umol/L measured after 5 hrs in presence of erlotinib by Western blot analysis; assay type: cell-based; conditions: dose 5.0 µmol/L; summary of the method: as §3
SK-OV-3 [9] = test: Synergistic antiproliferative activity against human SK-OV-3 cells assessed as combination index at ED50 treated 24 hrs prior to lapatinib and measured after 72 hrs by celltiter-glo assay; assay type: functional; conditions: time 96 hrs
HCC70 [10] = test: Synergistic antiproliferative activity against lapatinib pretreated human HCC70 cells assessed as combination index at ED75 measured after 72 hrs by celltiter-glo assay; assay type: functional
SK-OV-3 [11] = test: Synergistic antiproliferative activity against lapatinib pretreated human SK-OV-3 cells assessed as combination index at ED75 measured after 72 hrs by celltiter-glo assay; assay type: functional
SK-BR-3 [12] = test: Synergistic antiproliferative activity against human SK-BR-3 cells assessed as combination index at ED90 treated 24 hrs prior to lapatinib and measured after 72 hrs by celltiter-glo assay; assay type: functional; conditions: time 96 hrs
BT-474 = test: Synergistic antiproliferative activity against human BT-474 cells assessed as combination index at ED90 measured after 72 hrs in presence of docetaxel by celltiter-glo assay; assay type: functional; summary of the method: as §2
HCC70 [13] = test: Synergistic antiproliferative activity against human HCC70 cells assessed as combination index at ED50 measured after 72 hrs in presence of docetaxel by celltiter-glo assay; assay type: functional; summary of the method: as §2
MCF7 = test: Synergistic antiproliferative activity against human MCF7 cells assessed as combination index at ED90 measured after 72 hrs in presence of docetaxel by celltiter-glo assay; assay type: functional; summary of the method: as §2
PC-3 = test: Antitumor activity against human PC-3 cells xenografted in CD1 nude mouse assessed as tumor growth inhibition at 120 mg/kg, po administered 3 times per week for 2 weeks starting 24 hrs post docetaxel treatment and measured during compound dosing by caliper method; assay type: functional, organism-based
Summary of the method: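 Male CD1-nude mice received s.c. PC-3 cells and were treated from day 25 after implant, at 0.2 cm³, n = 5. Docetaxel (0.73% ethanol in saline) was given at 5 mg/kg i.v. on day 0. MK-2206 (30% Captisol) was given at 120 mg/kg po on days 1, 3, 5, 8, 10, 12. Caliper volume twice weekly.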

A2780 [14] = test: Synergistic antiproliferative activity against human A2780 cells assessed as combination index at ED50 measured after 72 hrs in presence of camptothecin by celltiter-glo assay; assay type: functional
Summary of the method: (§4)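 Cells were seeded at 2–3 × 10³ per well in RPMI 1640 with 10% FBS. At 24 h, MK-2206 and the partner drug were added simultaneously at constant concentration ratios spanning each agent's IC₅₀, for 72 h. Growth was read as cellular ATP by CellTiter-Glo. CI was taken from median-effect plots of each agent alone and in combination (Chou–Talalay), at ED₅₀, ED₇₅ and ED₉₀.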

A2780 [15] = test: Synergistic antiproliferative activity against human A2780 cells assessed as combination index at ED75 measured after 72 hrs in presence of gemcitabine by celltiter-glo assay; assay type: functional; summary of the method: as §4
A2780 [16] = test: Synergistic antiproliferative activity against human A2780 cells assessed as combination index at ED90 measured after 72 hrs in presence of gemcitabine by celltiter-glo assay; assay type: functional; summary of the method: as §4
NCI-H460 [17] = test: Synergistic antiproliferative activity against human NCI-H460 cells assessed as combination index at ED90 measured after 72 hrs in presence of gemcitabine by celltiter-glo assay; assay type: functional
A2780 [18] = test: Induction of apoptosis in human A2780 cells assessed as increase in caspase-3/7 activity measured after 48 hrs in presence of carboplatin by caspase-glo 3/7 assay; assay type: functional, cell-based; conditions: dose 0.0625-1 µM
NCI-H460 [19] = test: Antitumor activity against human NCI-H460 cells xenografted in CD1 nude mouse assessed as reduction in tumor volume at 120 mg/kg, po administered 3 times per week for 2 weeks in presence of gemcitabine by caliper method; assay type: functional, organism-based
Summary of the method: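 NCI-H460 cells were injected s.c. in Matrigel/PBS into CD1-nude mice (female in the carboplatin study). Mice were randomized at 0.2 cm³, n = 5. Carboplatin was given at 50 mg/kg or gemcitabine at 100 mg/kg, i.v. in saline, on days 0 and 7. MK-2206 (30% Captisol) was given at 120 mg/kg po on days 0, 2, 4, 7, 9, 11. Tumors measured by caliper twice weekly.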

NCI-H1993 = test: Synergistic antiproliferative activity against human NCI-H1993 cells assessed as combination index at ED25 to ED90 measured after 72 hrs in presence of gemcitabine by celltiter-glo assay; assay type: functional
NCI-H1703 = test: Induction of apoptosis in human NCI-H1703 cells assessed as fold induction of capsase-3/7 activity measured after 24 to 48 hrs in presence of gemcitabine by caspase-glo 3/7 assay; assay type: functional; conditions: time 24-48 hrs

## Cl.NC1(c2ccc(-c3nc4ccn5c(=O)[nH]nc5c4cc3-c3ccccc3)cc2)CCC1
Calu-6 [1]
  IC50: 28600 nM
HCC70 [2]
  IC50: 300 nM
SK-BR-3 [3]
  IC50: 100 nM
MDA-MB-468 [4]
  CI50: 0.42
NCI-H23
  CI75: 0.46
Calu-6 [5]
  CI90: 0.13
MDA-MB-468 [6]
  CI90: 0.16
[7]
  inhibition: Active
[8]
  inhibition: Active
SK-OV-3 [9]
  CI50: 0.18
HCC70 [10]
  CI75: 0.18
SK-OV-3 [11]
  CI75: 0.18
SK-BR-3 [12]
  CI90: 0.18
BT-474
  CI90: 0.7
HCC70 [13]
  CI50: 0.9
MCF7
  CI90: 0.3
PC-3
  TGI: Active
A2780 [14]
  CI50: 0.56
A2780 [15]
  CI75: 0.43
A2780 [16]
  CI90: 0.39
NCI-H460 [17]
  CI90: 0.56
A2780 [18]
  Activity: Dose-Dependent Effect
NCI-H460 [19]
  Activity: Active
NCI-H1993
  CI: 0.14
NCI-H1703
  fold change (FC): 1.5
